Test results published in article PMC13435124 (The FASEB Journal, 2026).
Entries after “also recorded” stand apart in the source; their conditions may differ.

What was measured:
WT and APP/PS1 male mice [1] = assay: Body weight and metabolic parameters of 11-month-old males; type: in vivo, mouse; conditions: 1 month
WT and APP/PS1 male mice [2] = assay: Hippocampal gene expression, real-time RT-PCR; type: in vivo, mouse
In short: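 Hippocampi of 11-month-old WT and APP/PS1 males after 1 month of intranasal PBS or test compound at 100 mg/kg. hAPP, Bace1, Il-1β, Iba1, Trem2, Hmox1, Ppargc1α and Bdnf mRNA measured by real-time RT-PCR.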

N2a-APPswe cells [3] = assay: Nrf2 silencing; type: cell-based, mouse
BV-2 cells [4] = assay: Cell metabolism, Alamar Blue; type: cell-based, mouse; conditions: 24 h, Alamar Blue (Figure S1B)
In short: (§1)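 Cells exposed 24 h to test compound at 500, 250, 100, 50 or 5 μM, DMSO final up to 0.1% v/v. Resazurin 50 μM in PBS added 3 h before the end. Absorbance read at 570 nm with 620 nm reference. Highest nontoxic concentration chosen from metabolic capacity.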

N2a-APPswe cells [5] = assay: Nrf2-dependent gene expression; type: cell-based, mouse
[6] = test system: Nrf2 activation in KeratinoSens cells; assay: KeratinoSens reporter gene assay; type: cell-based; conditions: 6 h; Iso 250 μM, DMF 50 μM
In short: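 KeratinoSens ARE-luciferase cells (passage ≤22) plated at 1.0 × 10^4 per well in triplicate; after 24 h switched to DMEM with 1% FBS, no geneticin. Wortmannin 500 nM added 1 h before test compound at 250 μM; DMF 50 μM as positive control; DMSO ≤0.1%. After 6 h, Alamar Blue (4 h, 37°C), then luciferase read as fold over DMSO. Three independent experiments in triplicate.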

[7] = source not given; cited from earlier work
[8] = Blood-brain barrier permeability, PAMPA with 2% porcine polar brain lipid; type: in vitro ADME; conditions: 150 μg/mL, 16 h, cut-off 2.0 × 10^−6 cm s^−1 (Figure S4)
In short: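 PAMPA blood–brain barrier model using membranes with 2% (w/v) porcine polar brain lipid. Permeability given as experimental Papp in cm/s. Mean of three independent experiments, each run in duplicate.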

BV-2 cells [9] = assay: Nrf2 silencing; type: cell-based, mouse; conditions: BV-2, Iso + LPS
[10] = test system: BV-2 cells exposed to LPS; assay: iNOS and pro-IL-1β protein in LPS-stimulated microglia, western blot; type: cell-based, mouse; conditions: BV-2, 250 μM, LPS 50 ng/mL, 24 h
In short: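 BV-2 cells given test compound at 250 μM, LPS 50 ng/mL added 30 min later, for 24 h. iNOS and pro-IL-1β protein measured by western blot. Mean ± SEM of four independent experiments, relative to untreated control.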

[11] = test system: Aβ40 and Aβ42 peptide levels in N2a-APPswe cells; assay: Aβ40 and Aβ42 peptide levels in N2a cell supernatants; type: cell-based, mouse; conditions: 250 μM, 24 h
In short: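 N2a-wt and N2a-APPswe cells left untreated or exposed to test compound at 250 μM for 24 h. Aβ40 and Aβ42 peptides quantified by ELISA.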

APP/PS1 male mice [12] = assay: Aβ40 and Aβ42 levels in cortex, hippocampus and plasma; type: in vivo, mouse; conditions: 11-month-old APP/PS1 males, 100 mg/kg, 1 month
In short: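 APP/PS1 and WT littermate males aged 10 months, randomised to groups of n = 5. PBS vehicle or test compound at 100 mg/kg given intranasally for 1 month. At 11 months, Aβ40 and Aβ42 measured in cortex, hippocampus and plasma; plasma Aβ42/Aβ40 ratio derived. Mean ± SEM of five animals.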

N2a-wt cells = assay: Cell metabolism, Alamar Blue; type: cell-based, mouse; conditions: 24 h, Alamar Blue (Figure S1A)
In short: as §1

APP/PS1 female mice = assay: Behavioral tests in 6-month-old females; type: in vivo, mouse; conditions: intranasal 50 mg/kg, 1 month
APP/PS1 male mice [13] = assay: Fear conditioning test; type: in vivo, mouse; conditions: 100 mg/kg, 1 month
In short: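 10-month-old males, n = 5 per group, given intranasal PBS or test compound at 100 mg/kg for 1 month. Day 1: paired auditory–shock stimuli, return to cage 1 min after last pair. Day 2: freezing scored 5 min in context A. Day 3: altered context B, freezing scored 3 min, then 3 min with auditory cue.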

[14] = APP/PS1 + Iso vs APP/PS1, 100 mg/kg, 1 month
[15] = APP/PS1 males, 100 mg/kg, 1 month
[16] = WT and APP/PS1 males, 100 mg/kg, 1 month, not significant
[17] = N2a-APPswe, 1, 3 and 6 h (Figure S2)

Q: For `CC=Cc1ccc(O)c(OC)c1` [Iso, 2‐methoxy‐4‐(prop‐1‐en‐1‐yl) phenol], which triglycerides (WT and APP/PS1 male mice [1]; 11-month-old APP/PS1 males, 100 mg/kg) is on record?
A: reduction

Q: What about the adipose tissue weight (WT and APP/PS1 male mice [1]; 11-month-old WT and APP/PS1 males, 100 mg/kg) of the same compound?
A: trend toward a decrease

Q: What about the “decrease in body weight” value (WT and APP/PS1 male mice [1]; 11-month-old males, intranasal 100 mg/kg) of the same compound?
A: < 15%

Q: What about the “decrease in Bdnf gene of APP/PS1 mice” value (WT and APP/PS1 male mice [2]; [14]) of the same compound?
A: reversed

Q: What about the “reduction in Ppargc1α mRNA levels of APP/PS1 mice” value (WT and APP/PS1 male mice [2]; [14]) of the same compound?
A: reversed

Q: What about the “Iba1 expression in hippocampus” value (WT and APP/PS1 male mice [2]; [15]) of the same compound?
A: increased

Q: What about the “h-APP gene expression in hippocampus” value (WT and APP/PS1 male mice [2]; [15]) of the same compound?
A: not affected

Q: And the “increase in Trem2 gene expression (trend)” value (WT and APP/PS1 male mice [2]; [15])?
A: 1.6 fold

Q: What about the “reduction of Bace1 mRNA levels” value (WT and APP/PS1 male mice [2]; Iso-treated 11-month-old animals, 100 mg/kg, not significant) of the same compound?
A: ~ 4 fold

Q: What about the “Bace1 mRNA levels in hippocampus” value (WT and APP/PS1 male mice [2]; [16]) of the same compound?
A: clear tendency toward a reduction

Q: And the “Il1β mRNA levels in hippocampus” value (WT and APP/PS1 male mice [2]; [16])?
A: clear tendency toward a reduction; also recorded: markedly reduced

Q: What about the “Trem2 mRNA levels in hippocampus” value (WT and APP/PS1 male mice [2]; WT males, 100 mg/kg, 1 month) of the same compound?
A: decreased

Q: What about the “Hmox1 expression in hippocampus” value (WT and APP/PS1 male mice [2]; both WT and APP/PS1 males, 100 mg/kg, 1 month) of the same compound?
A: increased

Q: What about the Aβ40 peptide levels (N2a-APPswe cells [3]; not transfected N2a-APPswe, silencing experiment set, 24 h) of the same compound?
A: significantly decreased

Q: What about the “Aβ40 levels in Nrf2-silenced cells” value (N2a-APPswe cells [3]; siNrf2 + Iso, N2a-APPswe, 36 h after transfection) of the same compound?
A: further decreased

Q: And the “highest nontoxic concentration tested” value (BV-2 cells [4])?
A: 250 µM

Q: What about the “Hmox1 gene expression (reduced in N2a-APPswe)” value (N2a-APPswe cells [5]; N2a-APPswe, 250 μM, 3 h and 6 h) of the same compound?
A: significantly reverted

Q: And the Nqo1 gene expression (N2a-APPswe cells [5]; [17])?
A: induced

Q: And the Sod1 gene expression (N2a-APPswe cells [5]; [17])?
A: induced

Q: What about the “Nrf2 activation (luciferase induction)” value [6] of the same compound?
A: induced Nrf2 activation

Q: What about the “octanol-water partition coefficient (logP)” value [7] of the same compound?
A: 3.04

Q: And the “BBB permeability (PAMPA Papp)” value [8]?
A: could cross the BBB

Q: And the “Iso-induced NO decrease in siGAPDH- or siNeg-transfected cells” value (BV-2 cells [9])?
A: not affected

Q: And the “Iso-induced NO decrease in siNrf2-transfected cells” value (BV-2 cells [9])?
A: reversed

Q: What about the “LPS-induced iNOS protein levels” value [10] of the same compound?
A: reduced

Q: And the “LPS-induced pro-IL-1β protein levels” value [10]?
A: reduced

Q: What about the Aβ42 peptide levels [11] of the same compound?
A: no effect was observed

Q: What about the Aβ40 levels ([11]; vs untreated cells) of the same compound?
A: significantly decreased

Q: What about the “cortex Aβ40 levels” value (APP/PS1 male mice [12]) of the same compound?
A: no alterations observed

Q: And the “cortex Aβ42 levels” value (APP/PS1 male mice [12])?
A: no alterations observed

Q: What about the “hippocampus Aβ40 levels” value (APP/PS1 male mice [12]) of the same compound?
A: no alterations observed

Q: What about the “hippocampus Aβ42 levels” value (APP/PS1 male mice [12]) of the same compound?
A: no alterations observed

Q: And the “plasma Aβ40 levels” value (APP/PS1 male mice [12])?
A: decreased

Q: What about the “plasma Aβ42 levels” value (APP/PS1 male mice [12]) of the same compound?
A: decreased

Q: And the “plasma Aβ42/Aβ40 ratio” value (APP/PS1 male mice [12]; not significant)?
A: partial increase

Q: What about the “highest nontoxic concentration tested” value (N2a-wt cells) of the same compound?
A: 250 µM

Q: And the “behavior (hot plate, open field, fear conditioning)” value (APP/PS1 female mice)?
A: no relevant behavioral alterations were observed

Q: What about the “% of freezing, contextual memory (day 2)” value (APP/PS1 male mice [13]; APP/PS1 males) of the same compound?
A: clear but not significant increase

Q: And the “associative memory (day 3)” value (APP/PS1 male mice [13]; males)?
A: no differences were detected
